{"source": "ChEMBL document CHEMBL3593207", "about": "“Imidazole clubbed 1,3,4-oxadiazole derivatives as potential antifungal agents” (2015)", "type_in_all_cases": "functional", "key": {"Candida albicans [1]": {"tested_on": "Candida albicans", "experiment": "Antifungal activity against Candida albicans ATCC 10261 after 48 hrs by disc diffusion assay", "outline": "(§1)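 Cells grown in YPD were mixed at 10^3 cells/ml into molten agar (about 40 °C) and poured into plates. Test compound at 1/2×MIC, MIC and 2×MIC was spotted on filter discs on the set agar, with fluconazole and 1% DMSO as positive and vehicle controls. Plates were incubated 48 h at 37 °C, then inhibition zone diameters were recorded in mm.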"}, "Candida albicans [2]": {"tested_on": "Candida albicans", "experiment": "Inhibition of ergosterol biosynthesis in Candida albicans 2323 assessed as ergosterol content after 16 hrs by spectrophotometer analysis", "set-up": "scale not given: the % may be the effect or the level left", "outline": "(§2)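 Cells were pelleted, washed, weighed wet, and saponified in 3 mL 25% alcoholic KOH at 85 °C for 1 h. Sterols were extracted with 1 mL water plus 3 mL n-heptane. Ergosterol content is expressed relative to untreated control cells.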"}, "Candida tropicalis [3]": {"tested_on": "Candida tropicalis", "experiment": "Antifungal activity against clinical isolates of Candida tropicalis 2356 by broth microdilution assay", "outline": "(§3)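 CLSI M27-A3 broth microdilution. Compounds diluted to 1 mg/ml in 1% DMSO. Fluconazole (1 mg/ml) served as positive control, 1% DMSO as vehicle control, with media and culture controls. Triplicate at each concentration, repeated thrice. Inocula came from YPDA stocks subcultured in broth for 48 h at 37 °C.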"}, "Candida tropicalis [4]": {"tested_on": "Candida tropicalis", "experiment": "Antifungal activity against Candida tropicalis ATCC 750 by broth microdilution assay", "outline": "as §3"}, "Candida tropicalis [5]": {"tested_on": "Candida tropicalis", "experiment": "Inhibition of ergosterol biosynthesis in Candida tropicalis ATCC 750 assessed as ergosterol content after 16 hrs by spectrophotometer analysis", "set-up": "scale not given: the % may be the effect or the level left", "outline": "as §2"}, "Candida albicans [6]": {"tested_on": "Candida albicans", "experiment": "Antifungal activity against clinical isolates of Candida albicans 2367 by broth microdilution assay", "outline": "as §3"}, "Candida albicans [7]": {"tested_on": "Candida albicans", "experiment": "Antifungal activity against clinical isolates of Candida albicans 2323 by broth microdilution assay", "outline": "as §3"}, "Candida albicans [8]": {"tested_on": "Candida albicans", "experiment": "Antifungal activity against clinical isolates of Candida albicans 2779 by broth microdilution assay", "outline": "as §3"}, "Candida albicans [9]": {"tested_on": "Candida albicans", "experiment": "Antifungal activity against clinical isolates of Candida albicans 2367 after 48 hrs by disc diffusion assay", "outline": "as §1"}, "Candida albicans [10]": {"tested_on": "Candida albicans", "experiment": "Inhibition of ergosterol biosynthesis in Candida albicans ATCC 10261 assessed as ergosterol content after 16 hrs by spectrophotometer analysis", "set-up": "scale not given: the % may be the effect or the level left", "outline": "as §2"}, "Candida tropicalis [11]": {"tested_on": "Candida tropicalis", "experiment": "Inhibition of ergosterol biosynthesis in Candida tropicalis 2029 assessed as ergosterol content after 16 hrs by spectrophotometer analysis", "set-up": "scale not given: the % may be the effect or the level left", "outline": "as §2"}, "Candida tropicalis [12]": {"tested_on": "Candida tropicalis", "experiment": "Antifungal activity against clinical isolates of Candida tropicalis 2356 after 48 hrs by disc diffusion assay", "outline": "as §1"}, "Candida tropicalis [13]": {"tested_on": "Candida tropicalis", "experiment": "Antifungal activity against clinical isolates of Candida tropicalis 2029 by broth microdilution assay", "outline": "as §3"}, "Candida albicans [14]": {"tested_on": "Candida albicans", "experiment": "Inhibition of ergosterol biosynthesis in Candida albicans 2367 assessed as ergosterol content after 16 hrs by spectrophotometer analysis", "set-up": "scale not given: the % may be the effect or the level left", "outline": "as §2"}, "Candida albicans [15]": {"tested_on": "Candida albicans", "experiment": "Antifungal activity against clinical isolates of Candida albicans 2323 after 48 hrs by disc diffusion assay", "outline": "as §1"}, "Candida tropicalis [16]": {"tested_on": "Candida tropicalis", "experiment": "Antifungal activity against clinical isolates of Candida tropicalis 2029 after 48 hrs by disc diffusion assay", "outline": "as §1"}, "Candida tropicalis [17]": {"tested_on": "Candida tropicalis", "experiment": "Inhibition of ergosterol biosynthesis in Candida tropicalis 2356 assessed as ergosterol content after 16 hrs by spectrophotometer analysis", "set-up": "scale not given: the % may be the effect or the level left", "outline": "as §2"}, "Candida albicans [18]": {"tested_on": "Candida albicans", "experiment": "Inhibition of ergosterol biosynthesis in Candida albicans 2779 assessed as ergosterol content after 16 hrs by spectrophotometer analysis", "set-up": "scale not given: the % may be the effect or the level left", "outline": "as §2"}, "Candida albicans [19]": {"tested_on": "Candida albicans", "experiment": "Antifungal activity against clinical isolates of Candida albicans 2779 after 48 hrs by disc diffusion assay", "outline": "as §1"}, "Candida tropicalis [20]": {"tested_on": "Candida tropicalis", "experiment": "Antifungal activity against Candida tropicalis ATCC 750 after 48 hrs by disc diffusion assay", "outline": "as §1"}, "Candida albicans [21]": {"tested_on": "Candida albicans", "experiment": "Antifungal activity against Candida albicans ATCC 10261 by broth microdilution assay", "outline": "as §3"}}, "data": [{"smiles": "OC(Cn1cncn1)(Cn1cncn1)c1ccc(F)cc1F", "note": "[FLUCONAZOLE]", "values": [{"measurement": "inhibition zone (IZ)", "setting": "Candida albicans [1]", "value": 11, "unit": "mm"}, {"measurement": "Activity", "setting": "Candida albicans [2]", "value": 100, "unit": "%"}, {"measurement": "MIC", "setting": "Candida tropicalis [3]", "value": 62, "unit": "µg/mL"}, {"measurement": "MIC", "setting": "Candida tropicalis [4]", "value": 16, "unit": "µg/mL"}, {"measurement": "Activity", "setting": "Candida tropicalis [5]", "value": 100, "unit": "%"}, {"measurement": "MIC", "setting": "Candida albicans [6]", "value": 16, "unit": "µg/mL"}, {"measurement": "MIC", "setting": "Candida albicans [7]", "value": 32, "unit": "µg/mL"}, {"measurement": "MIC", "setting": "Candida albicans [8]", "value": 32, "unit": "µg/mL"}, {"measurement": "inhibition zone (IZ)", "setting": "Candida albicans [9]", "value": 10, "unit": "mm"}, {"measurement": "Activity", "setting": "Candida albicans [10]", "value": 100, "unit": "%"}, {"measurement": "Activity", "setting": "Candida tropicalis [11]", "value": 100, "unit": "%"}, {"measurement": "inhibition zone (IZ)", "setting": "Candida tropicalis [12]", "value": 8, "unit": "mm"}, {"measurement": "MIC", "setting": "Candida tropicalis [13]", "value": 32, "unit": "µg/mL"}, {"measurement": "Activity", "setting": "Candida albicans [14]", "value": 100, "unit": "%"}, {"measurement": "inhibition zone (IZ)", "setting": "Candida albicans [15]", "value": 9, "unit": "mm"}, {"measurement": "inhibition zone (IZ)", "setting": "Candida tropicalis [16]", "value": 11, "unit": "mm"}, {"measurement": "Activity", "setting": "Candida tropicalis [17]", "value": 100, "unit": "%"}, {"measurement": "Activity", "setting": "Candida albicans [18]", "value": 100, "unit": "%"}, {"measurement": "inhibition zone (IZ)", "setting": "Candida albicans [19]", "value": 13, "unit": "mm"}, {"measurement": "inhibition zone (IZ)", "setting": "Candida tropicalis [20]", "value": 16, "unit": "mm"}, {"measurement": "MIC", "setting": "Candida albicans [21]", "value": 8, "unit": "µg/mL"}]}]}
